Consider twelve compounds from ChEMBL document CHEMBL1122866, “3-Phenyl-1-indanamines. Potential antidepressant activity and potent inhibition of dopamine, norepinephrine, and serotonin uptake” (J Med Chem, 1985).

By IC50 is commonly meant the midpoint of a concentration-inhibition curve. Lower therefore signals inhibition by little substance.

Holding throughout (type): functional
For assay [1], the species on record is Mus musculus. The experiment in a line: Antagonistic activity against tetrabenazine-induced ptosis in mice. An outline of the steps:
(§1)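 Mice dosed intraperitoneally; the result is reported as the ED50 in μmol/kg with a range in parentheses. Test compounds are racemates of >95% isomeric purity by TLC.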

The target in assay [2] is Norepinephrine transporter (Rattus norvegicus, UniProt Q9WTR4). The experiment in a line: Inhibition of noradrenaline uptake in rat synaptosomal fraction. An outline of the steps: (§2)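 Synaptosomal uptake of DA, NE or 5-HT measured. The IC50 is in nM and is the mean of at least two determinations, each using five test concentrations in triplicate.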
Sequence of Norepinephrine transporter (Q9WTR4 whole entry): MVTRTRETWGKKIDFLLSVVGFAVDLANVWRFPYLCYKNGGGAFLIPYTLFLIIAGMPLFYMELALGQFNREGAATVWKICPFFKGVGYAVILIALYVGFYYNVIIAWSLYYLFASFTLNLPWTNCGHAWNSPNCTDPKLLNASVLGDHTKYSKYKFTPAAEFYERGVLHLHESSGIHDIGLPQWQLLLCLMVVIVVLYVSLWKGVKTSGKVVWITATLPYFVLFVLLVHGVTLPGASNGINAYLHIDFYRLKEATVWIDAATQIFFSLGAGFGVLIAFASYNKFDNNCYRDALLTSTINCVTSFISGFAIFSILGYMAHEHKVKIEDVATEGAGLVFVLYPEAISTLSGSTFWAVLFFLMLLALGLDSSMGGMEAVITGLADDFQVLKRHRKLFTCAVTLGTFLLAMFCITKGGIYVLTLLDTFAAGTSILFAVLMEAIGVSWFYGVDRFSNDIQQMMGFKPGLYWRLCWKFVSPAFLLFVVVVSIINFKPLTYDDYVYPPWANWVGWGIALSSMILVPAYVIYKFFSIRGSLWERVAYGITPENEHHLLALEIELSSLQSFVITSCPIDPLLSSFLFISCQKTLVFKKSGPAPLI
Assay [3] addresses Sodium-dependent dopamine transporter (Rattus norvegicus, UniProt P23977). The experiment in a line: Inhibition of dopamine uptake in rat synaptosomal fraction.
The species named for assay [4] is Mus musculus. Nature of the assay: Compound was tested for antagonistic activity against 5-HTP-induced potentiation in mice. An outline of the steps:
as §1

The target of assay [5] is Sodium-dependent serotonin transporter (Rattus norvegicus, UniProt P31652). Nature of the assay: Inhibition of 5-HT uptake in rat synaptosomal fraction. An outline of the steps:
as §2

The species entered for assay [6] is Mus musculus. Nature of the assay: Antagonistic activity against tetrabenazine-induced ptosis in mice. As to conditions: Mus musculus; read-out: ED50. A digest of the protocol:
as §1

Assay [7] is filed under the species Mus musculus. The experiment in a line: Antagonistic activity against 5-HTP induced potentiation in mice. An outline of the steps:
as §1

Some results are limits rather than exact numbers.

Sequence of Sodium-dependent dopamine transporter (P23977 whole entry): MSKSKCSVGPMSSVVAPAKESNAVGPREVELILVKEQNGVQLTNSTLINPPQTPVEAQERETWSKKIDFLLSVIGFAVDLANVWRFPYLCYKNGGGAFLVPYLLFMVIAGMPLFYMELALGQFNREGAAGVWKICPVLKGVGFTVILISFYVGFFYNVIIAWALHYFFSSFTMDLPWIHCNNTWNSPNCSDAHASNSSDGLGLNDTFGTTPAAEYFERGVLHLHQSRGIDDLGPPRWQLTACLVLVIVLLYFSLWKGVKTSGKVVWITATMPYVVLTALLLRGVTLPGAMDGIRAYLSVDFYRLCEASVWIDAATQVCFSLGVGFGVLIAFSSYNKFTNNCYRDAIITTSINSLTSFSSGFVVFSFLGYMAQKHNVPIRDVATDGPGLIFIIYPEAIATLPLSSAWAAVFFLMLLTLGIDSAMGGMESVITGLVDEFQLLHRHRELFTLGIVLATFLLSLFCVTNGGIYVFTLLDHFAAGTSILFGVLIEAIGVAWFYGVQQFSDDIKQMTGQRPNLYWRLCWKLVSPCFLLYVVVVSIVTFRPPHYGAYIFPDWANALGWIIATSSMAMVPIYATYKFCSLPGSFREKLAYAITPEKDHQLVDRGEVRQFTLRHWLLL
Sequence of Sodium-dependent serotonin transporter (P31652 whole entry): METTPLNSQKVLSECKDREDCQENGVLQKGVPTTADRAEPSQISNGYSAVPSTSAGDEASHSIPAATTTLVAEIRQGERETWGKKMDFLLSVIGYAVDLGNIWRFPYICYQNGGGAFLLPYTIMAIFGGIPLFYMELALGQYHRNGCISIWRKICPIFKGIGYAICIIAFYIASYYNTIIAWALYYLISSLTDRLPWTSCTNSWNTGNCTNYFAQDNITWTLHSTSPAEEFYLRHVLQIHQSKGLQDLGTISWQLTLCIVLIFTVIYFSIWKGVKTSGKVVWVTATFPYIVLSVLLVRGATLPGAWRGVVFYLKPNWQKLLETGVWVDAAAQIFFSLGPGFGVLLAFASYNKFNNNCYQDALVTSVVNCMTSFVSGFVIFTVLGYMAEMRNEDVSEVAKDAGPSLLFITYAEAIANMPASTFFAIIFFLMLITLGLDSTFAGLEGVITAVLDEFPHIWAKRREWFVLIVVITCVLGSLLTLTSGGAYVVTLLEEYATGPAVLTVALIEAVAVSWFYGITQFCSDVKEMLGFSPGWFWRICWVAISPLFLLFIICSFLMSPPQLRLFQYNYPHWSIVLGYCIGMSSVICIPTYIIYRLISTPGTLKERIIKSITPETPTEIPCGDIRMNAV

Take `CNCCCC1(c2ccccc2)OC(C)(C)c2ccccc21` (centres undefined) [TALOPRAM]: the ED50 in the assay filed under Mus musculus [1] (Mus musculus, read-out: ED50) came out at 1.2 µmol/kg; in the assay listed under Mus musculus [4] (Mus musculus, read-out: ED50), 44 µmol/kg. In addition, the half-inhibitory concentration (IC50) in assay [2] amounted to 2.9 nM; in assay [3], 44000 nM; in assay [5], 1400 nM.

Turning to `CNC1CC(c2ccc(Cl)c(Cl)c2)c2ccc(O)cc21` (stereo in doubt; 80), the ED50 was 15 µmol/kg in the assay listed under Mus musculus [1] (Mus musculus, read-out: ED50) and 59 µmol/kg in the assay listed under Mus musculus [4] (Mus musculus, read-out: ED50). Besides, the half-inhibitory concentration (IC50) is 6.3 nM in assay [2], 4.1 nM in assay [3] and 0.11 nM in assay [5].

`OCCNC1CC(c2ccc(Cl)c(Cl)c2)c2ccccc21` (centres undefined): the ED50 was 75 µmol/kg in the assay listed under Mus musculus [1] (Mus musculus, read-out: ED50); > 111 µmol/kg in the assay listed under Mus musculus [6]; > 111 µmol/kg in the assay listed under Mus musculus [7]; 171 µmol/kg in the assay filed under Mus musculus [4] (Mus musculus, read-out: ED50).

For the compound `COc1ccc2c(c1)C(N(C)C)CC2c1ccc(Cl)c(Cl)c1` (stereo in doubt; 53), the ED50 was 33 µM/kg in the assay filed under Mus musculus [1] and 14 µM/kg in the assay listed under Mus musculus [4]. Besides, the IC50 in assay [2] amounted to 16 nM; in assay [3], 10 nM; in assay [5], 1.6 nM.

Take `CN(C)C1CC(c2ccc(Cl)c(Cl)c2)c2ccc(O)cc21` (centres undefined): the ED50 in the assay filed under Mus musculus [1] (Mus musculus, read-out: ED50) was determined as 22 µmol/kg. For the same compound, the half-inhibitory concentration (IC50) was 16 nM in assay [2], 7.9 nM in assay [3] and 0.37 nM in assay [5].

`CN1CCN(C2CC(c3ccc(Cl)c(Cl)c3)c3ccccc32)CC1` (stereo in doubt; 102) showed an ED50 in the assay listed under Mus musculus [1] of 100 µM/kg. This compound came in with an IC50 in assay [3] of 4.4 nM.

Turning to `CN1CCN(C2CC(c3ccc(Cl)c(Cl)c3)c3ccccc32)CC1` (stereo in doubt; (-)-102), the ED50 in the assay filed under Mus musculus [1] was determined as 69 µM/kg. Moreover, in assay [3], the IC50 is 2.3 nM.

`CNC1CC(c2ccc(Cl)c(Cl)c2)c2ccc(O)cc21` (stereo in doubt; 54) had an ED50 in the assay listed under Mus musculus [1] of 21 µM/kg. The half-maximal inhibitory concentration (IC50) stood at 0.82 nM in assay [2], 0.52 nM in assay [3] and 2.5 nM in assay [5].

`CN1CCN(C2CC(c3ccc(Cl)c(Cl)c3)c3ccccc32)CC1` (stereo in doubt; 101): the ED50 amounted to 48 µM/kg in the assay listed under Mus musculus [1] and 97 µmol/kg in the assay filed under Mus musculus [4] (Mus musculus, read-out: ED50). In assay [3], 11 nM corresponded to half-maximal inhibition (IC50).

`COc1ccc2c(c1)C(N(C)C)CC2c1ccc(Cl)c(Cl)c1` (stereo in doubt; 79): the ED50 in the assay listed under Mus musculus [1] (Mus musculus, read-out: ED50) turned out to be 34 µmol/kg; in the assay listed under Mus musculus [4] (Mus musculus, read-out: ED50) it was 7.4 µmol/kg. In addition, the half-inhibitory concentration (IC50) in assay [2] was 3 nM; in assay [3], 15 nM; in assay [5] it was 2 nM.

`CNC1CC(c2ccc(Cl)c(Cl)c2)c2ccc(OC)cc21.Cl` (centres undefined): the ED50 in the assay listed under Mus musculus [1] (Mus musculus, read-out: ED50) came out at 14 µmol/kg; in the assay filed under Mus musculus [4], 2.9 µM/kg. In addition, the figures for the IC50 in assay [2], in assay [3] and in assay [5] were 19 nM, 19 nM and 0.53 nM, respectively.

On to `CNC1CC(c2ccc(Cl)c(Cl)c2)c2ccc(OC)cc21` (centres undefined), for which the ED50 in the assay listed under Mus musculus [1] was 7 µM/kg; in the assay listed under Mus musculus [4], 14 µM/kg. The half-inhibitory concentration (IC50) in assay [2] was determined as 0.67 nM; in assay [3], 2.5 nM; in assay [5], 0.62 nM.
